Measured values: ChEMBL document CHEMBL4350992, “Identification of Diketopiperazine-Containing 2-Anilinobenzamides as Potent Sirtuin 2 (SIRT2)-Selective Inhibitors Targeting the "Selectivity Pocket", Substrate-Binding Site, and NAD+-Binding Site” (J Med Chem, 2019)
Active and inactive are the calls of the source. The calls are words filed in the database; no cut-off is given here.

Key:
[1] = target: NAD-dependent protein deacylase sirtuin-5, mitochondrial (Homo sapiens) (UniProt Q9NXA8); assay: Inhibition of human N-terminal His-tagged SIRT5 (37 to 310 residues) expressed in Escherichia coli at 100 uM using flour de lys succinyl as substrate incubated for 3 hrs measured up to 30 mins by fluorescence assay relative to control
Chain of NAD-dependent protein deacylase sirtuin-5, mitochondrial (Homo sapiens) (Q9NXA8 37-310 limits assumed): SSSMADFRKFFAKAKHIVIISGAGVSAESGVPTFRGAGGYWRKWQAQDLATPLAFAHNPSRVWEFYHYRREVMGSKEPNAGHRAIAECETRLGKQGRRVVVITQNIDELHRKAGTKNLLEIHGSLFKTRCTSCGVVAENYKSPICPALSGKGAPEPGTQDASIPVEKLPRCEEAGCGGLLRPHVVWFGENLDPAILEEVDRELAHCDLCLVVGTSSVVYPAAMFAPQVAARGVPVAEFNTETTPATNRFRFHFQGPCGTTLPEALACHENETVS

[2] = target: T1, NAD-dependent protein deacetylase sirtuin-1 (Homo sapiens) (UniProt Q96EB6); assay: Inhibition of human N-terminal His-tagged SIRT1 expressed in Escherichia coli at 100 uM using p53 (Arg-His-Lys-Lys(Ac)) (379 to 382 residues) as substrate incubated for 3 hrs measured up to 30 mins by fluorescence assay relative to control
T1 sequence (whole entry): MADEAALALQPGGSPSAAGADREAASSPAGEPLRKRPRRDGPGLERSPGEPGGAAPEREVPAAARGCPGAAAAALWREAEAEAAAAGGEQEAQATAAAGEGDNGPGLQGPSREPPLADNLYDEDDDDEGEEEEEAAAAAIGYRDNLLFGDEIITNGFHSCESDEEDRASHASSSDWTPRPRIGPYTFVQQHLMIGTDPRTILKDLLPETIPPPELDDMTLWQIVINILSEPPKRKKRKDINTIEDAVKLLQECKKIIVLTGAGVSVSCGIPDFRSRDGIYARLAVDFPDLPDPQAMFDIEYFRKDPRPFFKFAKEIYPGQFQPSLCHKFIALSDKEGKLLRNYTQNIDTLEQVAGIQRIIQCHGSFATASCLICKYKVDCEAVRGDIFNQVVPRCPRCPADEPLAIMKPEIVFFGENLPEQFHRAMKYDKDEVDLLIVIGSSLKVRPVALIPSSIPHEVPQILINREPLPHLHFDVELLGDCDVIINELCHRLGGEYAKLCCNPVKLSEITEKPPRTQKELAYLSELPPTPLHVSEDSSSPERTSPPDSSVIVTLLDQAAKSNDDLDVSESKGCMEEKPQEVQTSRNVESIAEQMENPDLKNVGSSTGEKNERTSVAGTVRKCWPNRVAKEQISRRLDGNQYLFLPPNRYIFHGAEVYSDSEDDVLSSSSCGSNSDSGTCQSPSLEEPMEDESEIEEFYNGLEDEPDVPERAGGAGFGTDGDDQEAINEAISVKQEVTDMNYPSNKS

[3] = Solubility of the compound in buffer/DMSO at 100 uM; assay type: physicochemical
[4] = target: T2, NAD-dependent protein deacetylase sirtuin-3, mitochondrial (Homo sapiens) (UniProt Q9NTG7); assay: Inhibition of human N-terminal His-tagged SIRT3 (102 to 399 residues) expressed in Escherichia coli at 100 uM using p53 (Gln-Pro-Lys-Lys(Ac)) (317 to 320 residues) as substrate incubated for 3 hrs measured up to 30 mins by fluorescence assay relative to control
T2 sequence (whole entry): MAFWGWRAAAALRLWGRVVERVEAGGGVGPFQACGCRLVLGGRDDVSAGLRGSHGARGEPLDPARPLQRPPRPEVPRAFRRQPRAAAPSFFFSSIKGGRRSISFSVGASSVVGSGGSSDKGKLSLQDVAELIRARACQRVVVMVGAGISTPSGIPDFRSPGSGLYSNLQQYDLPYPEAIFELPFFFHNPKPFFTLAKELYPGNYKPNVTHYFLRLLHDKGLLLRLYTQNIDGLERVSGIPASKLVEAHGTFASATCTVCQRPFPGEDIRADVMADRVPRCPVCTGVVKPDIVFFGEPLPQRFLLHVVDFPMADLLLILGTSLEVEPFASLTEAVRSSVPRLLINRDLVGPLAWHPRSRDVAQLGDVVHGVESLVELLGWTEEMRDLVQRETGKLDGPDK

[5] = target: T2, NAD-dependent protein deacetylase sirtuin-3, mitochondrial (Homo sapiens); assay: Inhibition of human N-terminal His-tagged SIRT3 (102 to 399 residues) expressed in Escherichia coli at 50 uM using p53 (Gln-Pro-Lys-Lys(Ac)) (317 to 320 residues) as substrate incubated for 3 hrs measured up to 30 mins by fluorescence assay relative to control
[6] = target: T3, NAD-dependent protein deacetylase sirtuin-2 (Homo sapiens) (UniProt Q8IXJ6); assay: Inhibition of human N-terminal His-tagged SIRT2 expressed in Escherichia coli at 10 uM using p53 (Gln-Pro-Lys-Lys(Ac)) (317 to 320 residues) as substrate incubated for 3 hrs measured up to 30 mins by fluorescence assay relative to control
T3 sequence (whole entry): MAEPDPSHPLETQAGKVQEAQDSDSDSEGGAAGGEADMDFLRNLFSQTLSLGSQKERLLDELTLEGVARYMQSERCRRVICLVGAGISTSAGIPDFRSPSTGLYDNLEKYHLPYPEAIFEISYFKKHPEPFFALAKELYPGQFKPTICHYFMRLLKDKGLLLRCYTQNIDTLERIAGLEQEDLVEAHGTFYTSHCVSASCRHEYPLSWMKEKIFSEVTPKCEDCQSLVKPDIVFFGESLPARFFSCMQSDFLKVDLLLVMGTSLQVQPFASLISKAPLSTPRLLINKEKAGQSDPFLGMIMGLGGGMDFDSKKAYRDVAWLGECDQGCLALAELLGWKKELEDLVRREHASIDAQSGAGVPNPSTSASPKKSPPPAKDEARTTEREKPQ

[7] = target: T1, NAD-dependent protein deacetylase sirtuin-1 (Homo sapiens); assay: Inhibition of human N-terminal His-tagged SIRT1 expressed in Escherichia coli at 50 uM using p53 (Arg-His-Lys-Lys(Ac)) (379 to 382 residues) as substrate incubated for 3 hrs measured up to 30 mins by fluorescence assay relative to control
[8] = target: T3, NAD-dependent protein deacetylase sirtuin-2 (Homo sapiens); assay: Inhibition of human N-terminal His-tagged SIRT2 expressed in Escherichia coli at 1 uM using p53 (Gln-Pro-Lys-Lys(Ac)) (317 to 320 residues) as substrate incubated for 3 hrs measured up to 30 mins by fluorescence assay relative to control
[9] = target: T4, NAD-dependent protein deacetylase sirtuin-2 (Homo sapiens, UniProt Q8IXJ6); assay: Inhibition of human N-terminal His-tagged SIRT2 expressed in Escherichia coli using p53 (Gln-Pro-Lys-Lys(Ac)) (317 to 320 residues) as substrate incubated for 3 hrs measured up to 30 mins by fluorescence assay
T4 sequence (Q8IXJ6 whole entry): T3 sequence (whole entry)

[10] = target: T4, NAD-dependent protein deacetylase sirtuin-2; assay: Inhibition of human N-terminal His-tagged SIRT2 expressed in Escherichia coli using p53 (Gln-Pro-Lys-Lys(Ac)) (317 to 320 residues) as substrate incubated for 3 hrs measured up to 30 mins in presence of NAD+ by fluorescence-based Michaelis-Menten plot analysis; conditions: in the assay text read “incubated for 45 mins” for “incubated for 3 hrs”
In short: (§1)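 The Fluor de Lys SIRT2 assay was run with reaction time shortened to 45 min. The acetylated substrate concentration was varied at saturating NAD⁺. Inhibitor was tested at 0, 0.1, 0.4, 0.6 and 1 µM, or at 0, 0.02, 0.06, 0.1 and 0.4 µM. Ki was derived from Michaelis–Menten and Lineweaver–Burk plots.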

[11] = system: N2a; assay: Induction of neurite outgrowth in mouse Neuro2a cells at 0.2 to 2 uM measured after 24 to 48 hrs by microscopic analysis; assay type: functional, cell-based
In short: (§2)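 N2a cells were plated at 1×10⁴ cells/mL in DMEM with 10% FBS, then switched to DMEM with 2% FBS for differentiation. Compound was added for 24 or 48 h and morphology scored by microscopy. A cell counted as differentiated if it had ≥1 neurite longer than twice the soma diameter; ≥100 cells were counted per condition. Triplicate experiments, mean ± SD, one-way ANOVA with Dunnett's test.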

[12] = target: T3, NAD-dependent protein deacetylase sirtuin-2 (Homo sapiens); assay: Competitive inhibition of human N-terminal His-tagged SIRT2 expressed in Escherichia coli up to uM using varying levels of p53 (Gln-Pro-Lys-Lys(Ac)) (317 to 320 residues) as substrate incubated for 3 hrs measured up to 30 mins in presence of NAD+ by Lineweaver-burk plot analysis; conditions: in the assay text read “incubated for 45 mins” for “incubated for 3 hrs”; in short: as §1
[13] = system: MCF7; assay: Growth inhibition of human MCF7 cells at 30 uM measured after 72 hrs by AlamarBlue assay relative to control; assay type: functional; conditions: MCF7, 72 h, read-out: GI
In short: (§3)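 MCF-7 cells in DMEM with 10% FBS were seeded at 1×10³ cells/well. After 24 h at 37°C, 5% CO₂, compound in medium was added at varying concentrations for 72 h. AlamarBlue was then added for 3 h and fluorescence read (ex 540/em 590 nm). Percent growth was calculated from the readings, and GI50 from the dose response. Three independent determinations.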

[14] = target: T3, NAD-dependent protein deacetylase sirtuin-2 (Homo sapiens); assay: Binding affinity to recombinant human full-length N-terminal His-tagged SIRT2 expressed in baculovirus infected Sf9 insect cells assessed as ADP ribose-compound complex formation measured after 5 mins in presence of NAD+ by MALDI-TOF analysis
In short: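 Recombinant SIRT2 at 1.9 µM, 500 µM NAD⁺ and 1 mM compound were reacted for 5 min at 37°C in 40 mM sodium phosphate pH 7.0 with 240 mM NaCl, 120 mM imidazole, 0.2 mM DTT, 20% glycerol and 2% DMSO. Controls lacked compound, NAD⁺ or enzyme. Mixtures were diluted, desalted on C18 tips and analysed by MALDI-TOF in reflectron negative-ion mode with α-cyano-4-hydroxycinnamic acid matrix.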

[15] = target: T5, NAD-dependent protein deacetylase sirtuin-1 (Homo sapiens, UniProt Q96EB6); assay: Inhibition of human N-terminal His-tagged SIRT1 expressed in Escherichia coli using p53 (Arg-His-Lys-Lys(Ac)) (379 to 382 residues) as substrate incubated for 3 hrs measured up to 30 mins by fluorescence assay
T5 sequence (Q96EB6 whole entry): T1 sequence (whole entry)

[16] = system: N2a; assay: Induction of neurite outgrowth in mouse Neuro2a cells assessed as differentiated cells at 2 uM measured after 24 hrs by microscopic analysis (reference value: 2.53 +/- 0.76%); assay type: functional; in short: as §2
[17] = system: N2a; assay: Induction of neurite outgrowth in mouse Neuro2a cells assessed as differentiated cells at 2 uM measured after 48 hrs by microscopic analysis (reference value: 4.18 +/- 1.67%); assay type: functional; in short: as §2
[18] = target: Lysine-specific demethylase 5A (Homo sapiens) (UniProt P29375); assay: Inhibition of human C-terminal FLAG-tagged KDM5A (1 to 1090 residues) expressed in baculovirus infected Sf9 insect cells at 2.5 to 100 uM using H3(1-21)K4(Me3)-GGK(Biotin)/2-OG as substrate measured after 1 hr by Alphalisa assay
Chain of Lysine-specific demethylase 5A (Homo sapiens) (P29375 whole entry, the tested form may be a part): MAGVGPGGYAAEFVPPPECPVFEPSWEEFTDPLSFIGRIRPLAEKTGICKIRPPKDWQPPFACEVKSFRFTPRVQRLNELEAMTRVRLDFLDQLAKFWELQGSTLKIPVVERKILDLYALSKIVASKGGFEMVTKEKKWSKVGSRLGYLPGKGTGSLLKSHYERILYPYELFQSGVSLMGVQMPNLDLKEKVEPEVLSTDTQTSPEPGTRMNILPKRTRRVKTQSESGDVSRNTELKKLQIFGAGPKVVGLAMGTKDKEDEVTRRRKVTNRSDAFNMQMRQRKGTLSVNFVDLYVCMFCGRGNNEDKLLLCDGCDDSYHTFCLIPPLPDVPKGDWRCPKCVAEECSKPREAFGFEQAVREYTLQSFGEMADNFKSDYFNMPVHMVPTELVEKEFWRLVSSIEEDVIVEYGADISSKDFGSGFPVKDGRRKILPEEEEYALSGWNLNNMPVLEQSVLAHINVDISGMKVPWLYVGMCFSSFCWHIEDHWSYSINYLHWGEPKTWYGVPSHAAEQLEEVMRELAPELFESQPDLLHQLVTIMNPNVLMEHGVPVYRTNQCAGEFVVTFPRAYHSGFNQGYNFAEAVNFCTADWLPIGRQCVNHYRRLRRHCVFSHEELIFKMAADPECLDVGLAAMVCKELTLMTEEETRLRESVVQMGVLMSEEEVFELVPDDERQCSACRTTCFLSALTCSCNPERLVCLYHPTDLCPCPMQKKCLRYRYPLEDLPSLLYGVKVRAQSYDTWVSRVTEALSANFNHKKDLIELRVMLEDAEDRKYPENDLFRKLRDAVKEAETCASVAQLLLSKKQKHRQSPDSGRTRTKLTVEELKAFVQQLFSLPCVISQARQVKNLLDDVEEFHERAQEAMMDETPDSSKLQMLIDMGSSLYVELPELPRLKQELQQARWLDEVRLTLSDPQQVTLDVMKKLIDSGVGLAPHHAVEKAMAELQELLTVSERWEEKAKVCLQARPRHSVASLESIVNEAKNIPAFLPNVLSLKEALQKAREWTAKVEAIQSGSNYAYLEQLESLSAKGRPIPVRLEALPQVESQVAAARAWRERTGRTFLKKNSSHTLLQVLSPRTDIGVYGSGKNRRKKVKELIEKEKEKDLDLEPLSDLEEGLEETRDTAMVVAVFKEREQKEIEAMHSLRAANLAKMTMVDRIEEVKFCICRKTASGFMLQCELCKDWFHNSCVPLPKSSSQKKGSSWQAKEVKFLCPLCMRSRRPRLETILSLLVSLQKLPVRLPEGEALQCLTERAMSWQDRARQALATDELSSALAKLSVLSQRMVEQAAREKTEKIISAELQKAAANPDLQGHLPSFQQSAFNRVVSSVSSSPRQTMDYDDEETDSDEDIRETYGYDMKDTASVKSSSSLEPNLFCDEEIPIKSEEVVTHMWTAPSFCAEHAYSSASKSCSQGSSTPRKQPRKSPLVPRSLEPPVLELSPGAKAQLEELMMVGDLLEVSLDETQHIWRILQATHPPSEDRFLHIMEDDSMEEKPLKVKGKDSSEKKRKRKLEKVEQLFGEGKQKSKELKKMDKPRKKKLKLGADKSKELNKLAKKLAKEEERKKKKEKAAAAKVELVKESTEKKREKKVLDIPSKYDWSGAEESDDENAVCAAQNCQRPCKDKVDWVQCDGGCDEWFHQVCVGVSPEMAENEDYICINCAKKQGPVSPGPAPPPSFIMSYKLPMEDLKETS

[19] = target: Histone deacetylase (Homo sapiens) (UniProt Q13547+O15379+Q9UBN7+Q92769+Q9UQL6+Q8WUI4+Q9BY41+Q96DB2+P56524+Q9UKV0+Q969S8); assay: Inhibition of HDAC in human HeLa cell nuclear extract at 2.5 to 100 uM using fluor de lys as substrate by fluorescence assay; assay type: cell-free
[20] = system: MCF7; assay: Growth inhibition of human MCF7 cells measured after 72 hrs by AlamarBlue assay; assay type: functional; in short: as §3

inhibition [1] | inhibition [2] | inhibition [4] | inhibition [6] | inhibition [7] | inhibition [8] | IC50 [9] | Ki [10] | inhibition [12] | Structure (SMILES) | inhibition of growth at 30 µM [13] | further results
6% | 51% | 61% |  |  |  |  |  |  | C[C@H](NC(=O)[C@H](CCCCNC(=O)CNC(=O)c1ccccc1Nc1cccc(OCCc2ccccc2)c1)NC(=O)OCc1ccccc1)C(N)=O |  | solubility [3]: Insoluble
16% | 28% | 80% | 93% | 16% | 47% | 1180 nM |  |  | Cc1cc(C)nc(SCC(=O)Nc2cccc(Nc3ccccc3C(N)=O)c2)n1 |  | inhibition [5]: 63%
2% | 13% | 17% | 92% | 9% | 59% | 600 nM | 470 nM | Active | O=C(CNC(=O)c1ccccc1Nc1cccc(OCCc2ccccc2)c1)NCCCC[C@@H]1NC(=O)CNC1=O | 40% | Activity [11]: inactive
0% |  |  |  | 41% | 73% | 310 nM | 68 nM | Active | O=C1CNC(=O)[C@H](CCCCNC(=S)CNC(=O)c2ccccc2Nc2cccc(OCCc3ccccc3)c2)N1 | 96% | Activity [14]: Active; IC50 [15]: 77400 nM; Activity [16]: 4.54%; Activity [17]: 12.27%; inhibition [18]: inactive; inhibition [19]: inactive; growth inhibition (GI) [20]: Dose-dependent effect; GI50 ([20]; MCF7, 72 h): 11500 nM
